Assay results: ChEMBL document CHEMBL1811814, “Synthesis and evaluation of indole, pyrazole, chromone and pyrimidine based conjugates for tumor growth inhibitory activities--development of highly efficacious cytotoxic agents” (Eur J Med Chem, 2010)

How the values were obtained:
Type in all cases: functional
Set-up in all cases: scale not given: the % may be the effect or the level left
[1] = system: BT-549; assay: Growth inhibition of human BT549 cells assessed tumor cell growth at 10^-5 M
Method in brief: (§1)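 NCI 60-human-tumor-cell-line panel screen. Each compound was tested at a single concentration of 10^-5 M, and percent growth of tumor cells was recorded for each cell line. Growth inhibition was expressed from these percent-growth values.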

[2] = system: NCI-H522; assay: Growth inhibition of human NCI-H522 cells assessed tumor cell growth at 10^-5 M; method in brief: as §1
[3] = system: MDA-MB-468; assay: Growth inhibition of human MDA-MB-468 cells assessed tumor cell growth at 10^-5 M; method in brief: as §1
[4] = system: RXF 393; assay: Growth inhibition of human RXF393 cells assessed tumor cell growth at 10^-5 M; method in brief: as §1
[5] = system: SF-268; assay: Growth inhibition of human SF268 cells assessed tumor cell growth at 10^-5 M; method in brief: as §1
[6] = system: A549; assay: Growth inhibition of human A549 cells assessed tumor cell growth at 10^-5 M; method in brief: as §1
[7] = system: M14; assay: Growth inhibition of human M14 cells assessed tumor cell growth at 10^-5 M; method in brief: as §1
[8] = system: A498; assay: Growth inhibition of human A498 cells assessed tumor cell growth at 10^-5 M; method in brief: as §1
[9] = system: SK-MEL-28; assay: Growth inhibition of human SK-MEL-28 cells assessed tumor cell growth at 10^-5 M; method in brief: as §1
[10] = system: UACC-257; assay: Growth inhibition of human UACC257 cells assessed tumor cell growth at 10^-5 M
Method in brief: (§2)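 Single-dose screen at 10^-5 M across the 60 human tumor cell line panel, run to NCI standards. The value is the percent growth of each cell line in the presence of compound. Compounds active at this dose moved on to five-concentration testing (10^-4 to 10^-8 M).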

[11] = Growth inhibition of human […] cells assessed tumor cell growth at 10^-5 M; method in brief: as §1
[12] = system: HL-60(TB); assay: Growth inhibition of human HL-60(TB) cells assessed tumor cell growth at 10^-5 M
Method in brief: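 HL-60(TB), part of the 60-line panel, tested at a single concentration of 10^-5 M. The read-out is percent tumor cell growth relative to untreated growth.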

[13] = system: COLO 205; assay: Growth inhibition of human COLO205 cells assessed tumor cell growth at 10^-5 M; method in brief: as §1
[14] = system: SW-620; assay: Growth inhibition of human SW620 cells assessed tumor cell growth at 10^-5 M; method in brief: as §2
[15] = system: KM12; assay: Growth inhibition of human KM12 cells assessed tumor cell growth at 10^-5 M; method in brief: as §1
[16] = system: HT-29; assay: Growth inhibition of human HT-29 cells assessed tumor cell growth at 10^-5 M; method in brief: as §1
[17] = system: U-251; assay: Growth inhibition of human U251 cells assessed tumor cell growth at 10^-5 M; method in brief: as §2
[18] = system: PC-3; assay: Growth inhibition of human PC3 cells assessed tumor cell growth at 10^-5 M; method in brief: as §1
[19] = system: CAKI-1; assay: Growth inhibition of human Caki1 cells assessed tumor cell growth at 10^-5 M; method in brief: as §1
[20] = system: HCT-116; assay: Growth inhibition of human HCT116 cells assessed tumor cell growth at 10^-5 M; method in brief: as §1
[21] = system: DU-145; assay: Growth inhibition of human DU145 cells assessed tumor cell growth at 10^-5 M; method in brief: as §1
[22] = system: SNB-19; assay: Growth inhibition of human SNB19 cells assessed tumor cell growth at 10^-5 M; method in brief: as §2
[23] = system: SF-539; assay: Growth inhibition of human SF539 cells assessed tumor cell growth at 10^-5 M; method in brief: as §1
[24] = system: Malme-3M; assay: Growth inhibition of human MALME-3M cells assessed tumor cell growth at 10^-5 M; method in brief: as §1
[25] = system: SK-OV-3; assay: Growth inhibition of human SKOV3 cells assessed tumor cell growth at 10^-5 M; method in brief: as §1
[26] = system: CCRF-CEM; assay: Growth inhibition of human CCRF-CEM cells assessed tumor cell growth at 10^-5 M; method in brief: as §1
[27] = system: HOP-62; assay: Growth inhibition of human HOP62 cells assessed tumor cell growth at 10^-5 M; method in brief: as §1
[28] = system: 786-0; assay: Growth inhibition of human 786-0 cells assessed tumor cell growth at 10^-5 M; method in brief: as §1
[29] = system: UACC-62; assay: Growth inhibition of human UACC62 cells assessed tumor cell growth at 10^-5 M; method in brief: as §2
[30] = system: IGROV-1; assay: Growth inhibition of human IGROV1 cells assessed tumor cell growth at 10^-5 M; method in brief: as §1
[31] = system: NCI-H322M; assay: Growth inhibition of human NCI-H322M cells assessed tumor cell growth at 10^-5 M; method in brief: as §1
[32] = system: HCT-15; assay: Growth inhibition of human HCT15 cells assessed tumor cell growth at 10^-5 M; method in brief: as §1
[33] = system: OVCAR-4; assay: Growth inhibition of human OVCAR4 cells assessed tumor cell growth at 10^-5 M; method in brief: as §1
[34] = system: EKVX; assay: Growth inhibition of human EKVX cells assessed tumor cell growth at 10^-5 M; method in brief: as §1
[35] = system: LOX IMVI; assay: Growth inhibition of human LOXIMVI cells assessed tumor cell growth at 10^-5 M; method in brief: as §1
[36] = system: K562; assay: Growth inhibition of human K562 cells assessed tumor cell growth at 10^-5 M; method in brief: as §1
[37] = system: UO-31; assay: Growth inhibition of human UO31 cells assessed tumor cell growth at 10^-5 M; method in brief: as §2
[38] = system: SR; assay: Growth inhibition of human SR cells assessed tumor cell growth at 10^-5 M; method in brief: as §2
[39] = system: OVCAR-3; assay: Growth inhibition of human OVCAR3 cells assessed tumor cell growth at 10^-5 M; method in brief: as §1
[40] = system: SNB-75; assay: Growth inhibition of human SNB75 cells assessed tumor cell growth at 10^-5 M; method in brief: as §2
[41] = system: SF-295; assay: Growth inhibition of human SF295 cells assessed tumor cell growth at 10^-5 M; method in brief: as §1
[42] = system: MDA-MB-435; assay: Growth inhibition of human MDA-MB-435 cells assessed tumor cell growth at 10^-5 M; method in brief: as §1
[43] = system: SK-MEL-2; assay: Growth inhibition of human SK-MEL-2 cells assessed tumor cell growth at 10^-5 M; method in brief: as §1
[44] = system: SN12C; assay: Growth inhibition of human SN12C cells assessed tumor cell growth at 10^-5 M; method in brief: as §1
[45] = system: MOLT-4; assay: Growth inhibition of human MOLT4 cells assessed tumor cell growth at 10^-5 M; method in brief: as §1
[46] = system: ACHN; assay: Growth inhibition of human ACHN cells assessed tumor cell growth at 10^-5 M; method in brief: as §1
[47] = system: T47D; assay: Growth inhibition of human T47D cells assessed tumor cell growth at 10^-5 M; method in brief: as §2
[48] = system: SK-MEL-5; assay: Growth inhibition of human SK-MEL-5 cells assessed tumor cell growth at 10^-5 M; method in brief: as §1
[49] = system: NCI/ADR-RES; assay: Growth inhibition of human NCI/ADR-RES cells assessed tumor cell growth at 10^-5 M; method in brief: as §1
[50] = system: HOP-92; assay: Growth inhibition of human HOP92 cells assessed tumor cell growth at 10^-5 M; method in brief: as §1
[51] = system: OVCAR-8; assay: Growth inhibition of human OVCAR8 cells assessed tumor cell growth at 10^-5 M; method in brief: as §1
[52] = Growth inhibition of human Hs 578T cells assessed tumor cell growth at 10^-5 M; method in brief: as §1
[53] = system: TK-10; assay: Growth inhibition of human TK10 cells assessed tumor cell growth at 10^-5 M; method in brief: as §2
[54] = system: NCI-H226; assay: Growth inhibition of human NCI-H226 cells assessed tumor cell growth at 10^-5 M; method in brief: as §1
[55] = system: MCF7; assay: Growth inhibition of human MCF7 cells assessed tumor cell growth at 10^-5 M; method in brief: as §1
[56] = system: MDA-MB-231; assay: Growth inhibition of human MDA-MB-231 cells assessed tumor cell growth at 10^-5 M; method in brief: as §1
[57] = system: NCI-H23; assay: Growth inhibition of human NCI-H23 cells assessed tumor cell growth at 10^-5 M; method in brief: as §1
[58] = system: OVCAR-5; assay: Growth inhibition of human OVCAR5 cells assessed tumor cell growth at 10^-5 M; method in brief: as §1
[59] = system: HCC 2998; assay: Growth inhibition of human HCC2998 cells assessed tumor cell growth at 10^-5 M; method in brief: as §1
[60] = system: NCI-H460; assay: Growth inhibition of human NCI-H460 cells assessed tumor cell growth at 10^-5 M; method in brief: as §1

Cc1ccc(S(=O)(=O)n2cc(/C=C3\C(=O)N(c4c(Cl)cccc4Cl)c4ccccc43)c3ccccc32)cc1
Activity [1]: 94.2%
Activity [2]: 91.5%
Activity [3]: 84%
Activity [4]: 121.2%
Activity [5]: 86.4%
Activity [6]: 103.8%
Activity [7]: 76%
Activity [8]: 44%
Activity [9]: 95.8%
Activity [10]: 106.8%
Activity [11]: 77.8%
Activity [12]: 79.6%
Activity [13]: 100.1%
Activity [14]: 89.9%
Activity [15]: 97.6%
Activity [16]: 89.3%
Activity [17]: 98.2%
Activity [18]: 64.5%
Activity [19]: 79.5%
Activity [20]: 87%
Activity [21]: 102.5%
Activity [22]: 105.9%
Activity [23]: 102.9%
Activity [24]: 75.8%
Activity [25]: 98.7%
Activity [26]: 95.6%
Activity [27]: 83.2%
Activity [28]: 92.1%
Activity [29]: 78.2%
Activity [30]: 83.8%
Activity [31]: 99.4%
Activity [32]: 104.5%
Activity [33]: 73.8%
Activity [34]: 89.5%
Activity [35]: 89.7%
Activity [36]: 86.5%
Activity [37]: 63.9%
Activity [38]: 87.4%
Activity [39]: 94.9%
Activity [40]: 74.3%
Activity [41]: 100.8%
Activity [42]: 99.2%
Activity [43]: 94.5%
Activity [44]: 87.4%
Activity [45]: 89.6%
Activity [46]: 89.8%
Activity [47]: 88.7%
Activity [48]: 101%
Activity [49]: 88.2%
Activity [50]: 33.5%
Activity [51]: 96.7%
Activity [52]: 73.4%
Activity [53]: 102.3%
Activity [54]: 95.2%
Activity [55]: 84.6%
Activity [56]: 89.3%
Activity [57]: 76.6%
Activity [58]: 84.2%
Activity [59]: 86.7%
Activity [60]: 102.8%
